Source: ChEMBL document CHEMBL4321868, “Scaffold Simplification Strategy Leads to a Novel Generation of Dual Human Immunodeficiency Virus and Enterovirus-A71 Entry Inhibitors” (J Med Chem, 2020)

Legend:
[1] = system: Human immunodeficiency virus 1; assay: Antiviral activity against HIV1 NL4.3 infected in human MT4 cells assessed as reduction in virus-induced cytopathic effect preincubated for 30 mins followed by viral infection and measured after 5 days by MTS assay; assay type: functional, organism-based; details: Human immunodeficiency virus 1, NL4.3, MT4
[2] = Cytotoxicity against human MT4 cells assessed as reduction in cell viability measured after 5 days by MTS/PES assay; assay type: cell-based
How it was run: (§1)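 MT-4 cells (RPMI-1640, 10% FCS, 1% L-glutamine) pre-incubated 30 min at 37 °C with compound, then infected with HIV-1 NL4.3 or HIV-2 ROD according to stock TCID50. After 5 days, CPE scored microscopically and viability read by MTS/PES at A490 to derive EC50; cytotoxicity measured by MTS/PES at 5 days in the same cells. SI = CC50/EC50. Mean ± S.D. of at least 3 experiments.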

[3] = system: Human immunodeficiency virus 2; assay: Antiviral activity against HIV-2 ROD infected in human MT4 cells assessed as reduction in virus-induced cytopathic effect preincubated for 30 mins followed by viral infection and measured after 5 days by MTS assay; details: Human immunodeficiency virus 2, ISOLATE ROD
Enterovirus A71 = assay: Antiviral activity against Enterovirus A 71 BrCr infected in human RD cells assessed as reduction in virus-induced cytopathic effect preincubated for 1 day followed by viral infection and measured after 3 days by MTS/PMS method; assay type: functional, organism-based; details: strain BRCR
How it was run: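 RD cells seeded in 96-well plates; next day serial compound dilutions plus virus at low MOI added. Incubation at 37 °C, 5% CO₂ until full CPE in untreated infected controls (3 days). Viability read by MTS/PMS; EC50 as 50% inhibition of virus-induced death from dose-response curves. CC50 from uninfected treated cells in the same setup; SI = CC50/EC50.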

[4] = Selectivity index, ratio of CC50 for human MT4 cells to EC50 for HIV1 NL4.3 infected in human MT4 cells; assay type: toxicity, cell-based; details: read-out: Ratio CC50/EC50; how it was run: as §1
[5] = Selectivity index, ratio of CC50 for human MT4 cells to EC50 for HIV-1 NL4.3 infected in human MT4 cells
[6] = Selectivity index, ratio of CC50 for human RD cells to EC50 for Enterovirus A71 BrCr infected in human RD cells; assay type: toxicity, cell-based; details: read-out: Ratio CC50/EC50
How it was run: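 RD cells seeded in 96-well plates; next day serial compound dilutions plus virus at low MOI added. Incubation at 37 °C, 5% CO₂ until full CPE in untreated infected controls (3 days). CC50 from uninfected treated cells in the same setup; SI = CC50/EC50.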

Row | Compound | EC50 [1] [µM] | CC50 at 120 h [2] [µM] | EC50 [3] [µM] | EC50 (Enterovirus A71) [µM] | selectivity ratio [4] | selectivity ratio [5] | EC90 (Enterovirus A71) [µM] | selectivity ratio [6]
1 | O=C(CCC(CCC(=O)NC(Cc1c(-c2ccc(C(F)(F)F)cc2)[nH]c2ccccc12)C(=O)O)(CCC(=O)NC(Cc1c(-c2ccc(C(F)(F)F)cc2)[nH]c2ccccc12)C(=O)O)[N+](=O)[O-])NC(Cc1c(-c2ccc(C(F)(F)F)cc2)[nH]c2ccccc12)C(=O)O (stereo unspecified) | 26 | > 100 | 68 | > 78.9 | > 4 | > 4 |  | 
2 | COc1ccc(-c2[nH]c3ccccc3c2CC(NC(=O)CCC(CCC(=O)NC(Cc2c(-c3ccc(OC)cc3)[nH]c3ccccc23)C(=O)O)(CCC(=O)NC(Cc2c(-c3ccc(OC)cc3)[nH]c3ccccc23)C(=O)O)[N+](=O)[O-])C(=O)O)cc1 (stereo unspecified) | > 9.3 | 9.3 | > 9.3 | > 86.6 |  |  |  | 
3 | O=C(CCOCC(COCCC(=O)NC(Cc1cn(Cc2ccc(C(=O)O)cc2)c2ccccc12)C(=O)O)(COCCC(=O)NC(Cc1cn(Cc2ccc(C(=O)O)cc2)c2ccccc12)C(=O)O)COCCC(=O)NC(Cc1cn(Cc2ccc(C(=O)O)cc2)c2ccccc12)C(=O)O)NC(Cc1cn(Cc2ccc(C(=O)O)cc2)c2ccccc12)C(=O)O (stereo unspecified) | > 76 | 76 | > 76 | > 19.5 |  |  |  | 
4 | O=C(CCC(CCC(=O)NC(Cc1c[nH]c2ccccc12)C(=O)O)(CCC(=O)NC(Cc1c[nH]c2ccccc12)C(=O)O)[N+](=O)[O-])NC(Cc1c[nH]c2ccccc12)C(=O)O (stereo unspecified) | > 100 | > 100 | > 100 | > 120 |  |  |  | 
5 | CN[C@@H]1[C@H](O[C@@H]2OC[C@@H](O)[C@H](O)[C@H]2O)[C@@H](O)[C@H](O[C@H]2c3cc(C)c(C(=O)N[C@H](C)C(=O)O)c(O)c3-c3c(cc4c(c3O)C(=O)c3cc(OC)cc(O)c3C4=O)[C@@H]2O)O[C@@H]1C [PRADIMICIN A] | 3.3 | > 100 |  |  | > 30.3 | > 30.3 |  | 
6 | O=C(CCC(CCC(=O)NC(Cc1cn(Cc2ccc(F)cc2)c2ccccc12)C(=O)O)(CCC(=O)NC(Cc1cn(Cc2ccc(F)cc2)c2ccccc12)C(=O)O)[N+](=O)[O-])NC(Cc1cn(Cc2ccc(F)cc2)c2ccccc12)C(=O)O (stereo unspecified) | 43 | > 100 | 34 |  | > 2.3 | > 2.3 |  | 
7 | O=C(CCC(CCC(=O)NC(Cc1c(-c2ccc([N+](=O)[O-])cc2)[nH]c2ccccc12)C(=O)O)(CCC(=O)NC(Cc1c(-c2ccc([N+](=O)[O-])cc2)[nH]c2ccccc12)C(=O)O)[N+](=O)[O-])NC(Cc1c(-c2ccc([N+](=O)[O-])cc2)[nH]c2ccccc12)C(=O)O (stereo unspecified) | 41 | > 100 | 43 | 28.8 | > 2 | > 2 | 58.2 | 
8 | O=C(CCC(CCC(=O)NC(Cc1c(-c2ccccc2F)[nH]c2ccccc12)C(=O)O)(CCC(=O)NC(Cc1c(-c2ccccc2F)[nH]c2ccccc12)C(=O)O)[N+](=O)[O-])NC(Cc1c(-c2ccccc2F)[nH]c2ccccc12)C(=O)O (stereo unspecified) | 35 | > 100 | > 100 | > 89.4 | > 3 | > 3 |  | 
9 | O=C(CCOCC(COCCC(=O)NC(Cc1c[nH]c2ccccc12)C(=O)O)(COCCC(=O)NC(Cc1c[nH]c2ccccc12)C(=O)O)COCCC(=O)NC(Cc1c[nH]c2ccccc12)C(=O)O)NC(Cc1c[nH]c2ccccc12)C(=O)O (stereo unspecified) | > 250 | > 250 | > 250 | > 100 |  |  |  | 
10 | O=C(CCC(CCC(=O)NC(Cc1c(-c2cccc(C(=O)O)c2)[nH]c2ccccc12)C(=O)O)(CCC(=O)NC(Cc1c(-c2cccc(C(=O)O)c2)[nH]c2ccccc12)C(=O)O)[N+](=O)[O-])NC(Cc1c(-c2cccc(C(=O)O)c2)[nH]c2ccccc12)C(=O)O (stereo unspecified) | 16 | > 100 | 64 | 0.99 | > 6 | > 6 | 1.35 | > 73.4
11 | O=C(CCC(CCC(=O)NC(Cc1cn(Cc2ccccc2)c2ccccc12)C(=O)O)(CCC(=O)NC(Cc1cn(Cc2ccccc2)c2ccccc12)C(=O)O)[N+](=O)[O-])NC(Cc1cn(Cc2ccccc2)c2ccccc12)C(=O)O (stereo unspecified) | 49 | > 100 | 38 |  | > 2 | > 2 |  | 
12 | O=C(CCC(CCC(=O)NC(Cc1c(-c2ccc(C(=O)O)cc2)[nH]c2ccccc12)C(=O)O)(CCC(=O)NC(Cc1c(-c2ccc(C(=O)O)cc2)[nH]c2ccccc12)C(=O)O)[N+](=O)[O-])NC(Cc1c(-c2ccc(C(=O)O)cc2)[nH]c2ccccc12)C(=O)O (stereo unspecified) | 2.4 | 71 | > 71 | 12.2 | 29.6 | 29.6 |  | 
13 | O=C(CCOCC(COCCC(=O)NC(Cc1c(-c2ccc(C(=O)O)cc2)[nH]c2ccccc12)C(=O)O)(COCCC(=O)NC(Cc1c(-c2ccc(C(=O)O)cc2)[nH]c2ccccc12)C(=O)O)COCCC(=O)NC(Cc1c(-c2ccc(C(=O)O)cc2)[nH]c2ccccc12)C(=O)O)NC(Cc1c(-c2ccc(C(=O)O)cc2)[nH]c2ccccc12)C(=O)O (stereo unspecified) | 0.73 | > 100 | 0.75 | 0.37 | > 137 | > 137 | 0.63 | 161
14 | O=C(CCC(CCC(=O)NC(Cc1c(-c2ccccc2)[nH]c2ccccc12)C(=O)O)(CCC(=O)NC(Cc1c(-c2ccccc2)[nH]c2ccccc12)C(=O)O)[N+](=O)[O-])NC(Cc1c(-c2ccccc2)[nH]c2ccccc12)C(=O)O (stereo unspecified) | 19 | 83 | > 83 | > 100 | 4.4 | 4.4 |  | 
15 | O=C(CCC(CCC(=O)NC(Cc1cn(Cc2ccc(C(=O)O)cc2)c2ccccc12)C(=O)O)(CCC(=O)NC(Cc1cn(Cc2ccc(C(=O)O)cc2)c2ccccc12)C(=O)O)[N+](=O)[O-])NC(Cc1cn(Cc2ccc(C(=O)O)cc2)c2ccccc12)C(=O)O (stereo unspecified) | 41 | > 100 | 47 |  | > 2.4 | > 2.4 |  | 
16 | O=C(CCC(CCC(=O)NC(Cc1c(-c2ccc(Br)cc2)[nH]c2ccccc12)C(=O)O)(CCC(=O)NC(Cc1c(-c2ccc(Br)cc2)[nH]c2ccccc12)C(=O)O)[N+](=O)[O-])NC(Cc1c(-c2ccc(Br)cc2)[nH]c2ccccc12)C(=O)O (stereo unspecified) | > 30 | 30 | > 30 | 65.2 |  |  |  | 
